# In paper PMC12103582 (Nature Communications, 2025):
# Columns and labels:
# [1] = test system: postoperative pain in patients who underwent elective abdominal surgery; assay: HSK21542-303 phase 3 trial: efficacy; format: in vivo, human; details: for SPID0–12h, LS mean (SE): 1.0 μg/kg (tramadol 50 mg/dose) i.v. at 0, 8, 16 h; for Time to rescue analgesic initiation, P25 (95% CI): 25th percentile; for Cumulative rescue analgesic dose 0–12h / Cumulative rescue analgesic dose 0–24 h: flurbiprofen axetil i.v.; for Cumulative rescue analgesic dose 0–12h / Cumulative rescue analgesic dose 0–24 h / Duration of analgesic effect / Patient satisfaction score / Physician satisfaction score: mean (SD); for Rescue analgesic received 0–12h, n (%) / Rescue analgesic received 0–24 h, n (%): rescue flurbiprofen axetil 50 mg i.v.; for NRS ≤3 12 h, n (%) / NRS ≤3 24 h, n (%): resting pain; for Patient satisfaction score / Physician satisfaction score: scale 0–10 at 24 h
# [2] = test system: patients who underwent elective abdominal surgery; assay: HSK21542-303: safety; format: in vivo, human
# How it was run: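 First dose given by i.v. pump within 10 min of randomization and a resting NRS ≥4 (within 4 h postsurgery); three doses 8 h ±15 min apart. Rescue flurbiprofen axetil 50 mg i.v. Antiemetic on demand only, tropisetron 2.5 mg preferred. TEAEs graded by CTCAE v5.0, with labs, ECG and vital signs over an 8-day follow-up.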
# [3] = cited from earlier work
# [4] = HSK21542-303, FAS, flurbiprofen axetil 50 mg i.v.
# [5] = HSK21542-303, follow-up period, arms taken as HSK21542 vs tramadol vs placebo
smiles,measurement,setting,value
"COc1cccc(C2(O)CCCCC2CN(C)C)c1 (stereo not drawn) [Tramadol, tramadol]",patients with NRS ≤3 within 12 h,"[1]; HSK21542-303, FAS",51.2%
same,patients with NRS ≤3 within 24 h,"[1]; HSK21542-303, FAS",48.1%
same,"SPID0–12h, LS mean (SE)","[1]; HSK21542-303, FAS",−28.7 (1.11)
same,"Time to rescue analgesic initiation, P25 (95% CI)","[1]; HSK21542-303, FAS","1.17 (0.53, 4.57) h"
same,patients who received rescue analgesics within 0–12 h after first dose,[1]; [4],34.1%
same,patients who received rescue analgesics within 0–24 h after first dose,[1]; [4],35.7%
same,Cumulative rescue analgesic dose 0–12h,"[1]; HSK21542-303, FAS",26.7 (44.21) mg
same,Cumulative rescue analgesic dose 0–24 h,"[1]; HSK21542-303, FAS",29.3 (46.78) mg
same,Duration of analgesic effect,"[1]; HSK21542-303, FAS",21.3 (5.46) h
same,"Rescue analgesic received 0–12h, n (%)","[1]; HSK21542-303, FAS",44 (34.1) n (%)
same,"Rescue analgesic received 0–24 h, n (%)","[1]; HSK21542-303, FAS",46 (35.7) n (%)
same,"NRS ≤3 12 h, n (%)","[1]; HSK21542-303, FAS",66 (51.2) n (%)
same,"NRS ≤3 24 h, n (%)","[1]; HSK21542-303, FAS",62 (48.1) n (%)
same,Patient satisfaction score,"[1]; HSK21542-303, FAS",8.5 (1.58)
same,Physician satisfaction score,"[1]; HSK21542-303, FAS",8.4 (1.42)
same,"SPID0–12h, LS mean (SE)","[1]; HSK21542-303, PPS",−29.8 (0.99)
same,"Time to rescue analgesic initiation, P25 (95% CI)","[1]; HSK21542-303, PPS","1.89 (0.60, 12.73) h"
same,Cumulative rescue analgesic dose 0–12h,"[1]; HSK21542-303, PPS",23.3 (39.39) mg
same,Cumulative rescue analgesic dose 0–24 h,"[1]; HSK21542-303, PPS",26.0 (42.68) mg
same,Duration of analgesic effect,"[1]; HSK21542-303, PPS",22.4 (3.09) h
same,"Rescue analgesic received 0–12h, n (%)","[1]; HSK21542-303, PPS",39 (32.5) n (%)
same,"Rescue analgesic received 0–24 h, n (%)","[1]; HSK21542-303, PPS",41 (34.2) n (%)
same,"NRS ≤3 12 h, n (%)","[1]; HSK21542-303, PPS",63 (52.5) n (%)
same,"NRS ≤3 24 h, n (%)","[1]; HSK21542-303, PPS",59 (49.2) n (%)
same,Patient satisfaction score,"[1]; HSK21542-303, PPS",8.5 (1.59)
same,Physician satisfaction score,"[1]; HSK21542-303, PPS",8.4 (1.43)
same,incidence of nausea,[2]; HSK21542-303,41.9%
same,incidence of vomiting,[2]; HSK21542-303,38.0%
same,patients administered antiemetics within 24 h post first dose,[2]; HSK21542-303,54 (41.9%) n (%)
same,patients with TEAEs that led to study withdrawal,[2]; HSK21542-303,two
same,Anemia,"[2]; HSK21542-303, safety set",16 (12.4) n (%)
same,Decreased lymphocyte count,"[2]; HSK21542-303, safety set",0 n (%)
same,Decreased serum potassium,"[2]; HSK21542-303, safety set",3 (2.3) n (%)
same,Decreased thyroid-stimulating hormone,"[2]; HSK21542-303, safety set",0 n (%)
same,Drug-related TEAE,"[2]; HSK21542-303, safety set",74 (57.4) n (%)
same,Fever,"[2]; HSK21542-303, safety set",10 (7.8) n (%)
same,Hematuria,"[2]; HSK21542-303, safety set",2 (1.6) n (%)
same,Hypokalemia,"[2]; HSK21542-303, safety set",10 (7.8) n (%)
same,Inflammation,"[2]; HSK21542-303, safety set",1 (0.8) n (%)
same,Nausea,"[2]; HSK21542-303, safety set",54 (41.9) n (%)
same,SAE,"[2]; HSK21542-303, safety set",1 (0.8) n (%)
same,Vomiting,"[2]; HSK21542-303, safety set",49 (38.0) n (%)
same,Any AE,"[2]; HSK21542-303, safety set, 1.0 μg/kg (tramadol 50 mg/dose) i.v. at 0, 8, 16 h",108 (83.7) n (%)
same,SAE,"[2]; HSK21542-303, safety set, listed as tramadol",One
same,abnormal diastolic blood pressure,[2]; [5],0 cases
same,abnormal heart rate,[2]; [5],1 case
same,abnormal systolic blood pressure,[2]; [5],0 case
same,excretion,[3],mainly excreted via the kidneys
